According to ChEMBL document CHEMBL1124009 (J Med Chem, 1988):

Columns and labels:
[1] = target: Delta-type opioid receptor (Rattus norvegicus, UniProt P33533); test: Binding affinity in competition with [3H]- DPDPE in Opioid receptor delta 1 binding to rat brain membrane
Procedure, shortened: (§1)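 Brains (minus cerebellum) of male Sprague–Dawley rats (200–250 g) were homogenized, preincubated 30 min at 25 °C and centrifuged twice at 43000g. Homogenate at 0.5% final was incubated with 0.5 nM [3H]CTOP (μ) or 1.0 nM [3H]DPDPE (δ) in 50 mM Tris-HCl pH 7.4 with 5 mM MgCl2, BSA 1 mg/mL and 100 μM PMSF, 120 min at 25 °C, in duplicate. Nonspecific binding was taken with 1 μM naloxone; bound label was filtered and scintillation counted; curves were fit by nonlinear least squares.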

Mu-type opioid receptor = Mu-type opioid receptor (Rattus norvegicus, UniProt P33535); test: Binding affinity in competition with [3H]- CTOP in Opioid receptor mu 1 binding to rat brain membrane; procedure, shortened: as §1
Somatostatin receptor = test: Binding affinity in competition with [125I]- CGP-23996 in somatostatin receptor binding to rat brain membrane
Procedure, shortened: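 Rat whole-brain membranes (adult male Sprague–Dawley) at 1.0% final tissue were incubated with 0.2 nM [125I]CGP 23,996 and analogues at 100–0.3 μM. Buffer was 50 mM Tris pH 7.4 with 2.0 mg/mL BSA, 20 μg/mL bacitracin and 5 mM MgCl2. Incubation ran 1 h at 37 °C and ended by rapid filtration through BSA-soaked GF/B filters.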

Delta-type opioid receptor, sequence (P33533 whole entry): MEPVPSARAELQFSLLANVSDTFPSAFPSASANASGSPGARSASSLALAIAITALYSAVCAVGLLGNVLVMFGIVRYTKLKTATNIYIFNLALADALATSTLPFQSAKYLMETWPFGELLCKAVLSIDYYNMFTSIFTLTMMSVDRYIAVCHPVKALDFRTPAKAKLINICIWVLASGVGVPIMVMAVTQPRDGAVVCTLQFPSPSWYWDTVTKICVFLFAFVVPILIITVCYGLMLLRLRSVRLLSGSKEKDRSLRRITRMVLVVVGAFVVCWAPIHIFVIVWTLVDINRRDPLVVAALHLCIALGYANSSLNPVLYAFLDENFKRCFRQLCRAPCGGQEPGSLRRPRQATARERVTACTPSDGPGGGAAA
Mu-type opioid receptor, sequence (P33535 whole entry): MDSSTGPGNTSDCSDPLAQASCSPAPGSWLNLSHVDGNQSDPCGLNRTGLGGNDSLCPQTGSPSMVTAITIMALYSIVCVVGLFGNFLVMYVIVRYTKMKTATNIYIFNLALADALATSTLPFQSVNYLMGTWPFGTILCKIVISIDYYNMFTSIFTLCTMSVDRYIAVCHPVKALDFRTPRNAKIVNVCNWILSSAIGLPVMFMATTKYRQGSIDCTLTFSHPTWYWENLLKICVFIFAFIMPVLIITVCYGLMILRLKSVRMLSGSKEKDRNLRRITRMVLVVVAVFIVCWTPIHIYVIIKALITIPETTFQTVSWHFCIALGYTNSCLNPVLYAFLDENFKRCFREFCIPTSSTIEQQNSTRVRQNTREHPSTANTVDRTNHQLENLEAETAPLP

C[C@@H](O)[C@H](NC(=O)[C@H]1NC(=O)[C@H]([C@@H](C)O)NC(=O)[C@H](CCCN=C(N)N)NC(=O)[C@@H](Cc2c[nH]c3ccccc23)NC(=O)[C@H](Cc2ccc(O)cc2)NC(=O)[C@@H](NC(=O)[C@H](N)Cc2ccccc2)CSSC1(C)C)C(N)=O
IC50 [1]: 5.31 µM | IC50 (Mu-type opioid receptor): 0.0021 µM

C[C@@H](O)[C@H](NC(=O)[C@H]1NC(=O)[C@H]([C@@H](C)O)NC(=O)[C@H](CCCN)NC(=O)[C@@H](Cc2c[nH]c3ccccc23)NC(=O)[C@H](Cc2ccc(O)cc2)NC(=O)[C@@H](NC(=O)[C@H](N)Cc2ccccc2)CSSC1(C)C)C(N)=O
IC50 [1]: 5.6 µM

C[C@@H](O)[C@H](NC(=O)[C@H]1NC(=O)[C@H](CC(N)=O)NC(=O)[C@H](Cc2ccccc2)NC(=O)[C@@H](NC(=O)[C@H](N)Cc2ccc(O)cc2)CSSC1(C)C)C(N)=O
IC50 [1]: ≥ 10 µM | IC50 (Mu-type opioid receptor): 7.47 µM

C[C@@H](O)[C@H](NC(=O)[C@@H]1NC(=O)[C@H]([C@@H](C)O)NC(=O)[C@@H](Cc2c[nH]c3ccccc23)NC(=O)[C@H](Cc2ccc(O)cc2)NC(=O)[C@@H](NC(=O)[C@H](N)Cc2ccccc2)CSSC1(C)C)C(N)=O
IC50 [1]: 7.82 µM | IC50 (Mu-type opioid receptor): 10 µM

C[C@@H](O)[C@H](NC(=O)[C@H]1NC(=O)[C@H](CC(N)=O)NC(=O)[C@H](Cc2ccc(O)cc2)NC(=O)[C@@H](NC(=O)[C@H](N)Cc2ccccc2)CSSC1(C)C)C(N)=O
IC50 [1]: > 10 µM

C[C@@H](O)[C@@H]1NC(=O)[C@H](CCCCN)NC(=O)C(Cc2c[nH]c3ccccc23)NC(=O)[C@H](Cc2ccc(O)cc2)NC(=O)[C@@H](NC(=O)[C@H](N)Cc2ccccc2)CSSC(C)(C)[C@@H](C(=O)N[C@@H](CC(N)=O)C(N)=O)NC1=O (stereo in doubt) [listing 1 of 2 here]
IC50 [1]: > 10 µM | IC50 (Mu-type opioid receptor): 0.13 µM

C[C@@H](O)[C@@H]1NC(=O)[C@H](CCCCN)NC(=O)C(Cc2c[nH]c3ccccc23)NC(=O)[C@H](Cc2ccc(O)cc2)NC(=O)[C@@H](NC(=O)[C@H](N)Cc2ccccc2)CSSC(C)(C)[C@@H](C(=O)N[C@@H](CC(N)=O)C(N)=O)NC1=O (stereo in doubt) [listing 2 of 2 here]
IC50 (Somatostatin receptor): 1.801 µM

C[C@@H](O)[C@@H]1NC(=O)[C@H](CCCCN)NC(=O)C(Cc2c[nH]c3ccccc23)NC(=O)[C@H](Cc2ccc(O)cc2)NC(=O)[C@@H](NC(=O)[C@H]2Cc3ccccc3CN2)CSSC(C)(C)[C@@H](C(=O)N[C@@H](CO)C(N)=O)NC1=O (stereo in doubt) [listing 1 of 2 here]
IC50 [1]: 3.83 µM | IC50 (Mu-type opioid receptor): 0.0078 µM

C[C@@H](O)[C@@H]1NC(=O)[C@H](CCCCN)NC(=O)C(Cc2c[nH]c3ccccc23)NC(=O)[C@H](Cc2ccc(O)cc2)NC(=O)[C@@H](NC(=O)[C@H]2Cc3ccccc3CN2)CSSC(C)(C)[C@@H](C(=O)N[C@@H](CO)C(N)=O)NC1=O (stereo in doubt) [listing 2 of 2 here]
IC50 (Somatostatin receptor): 1.499 µM

C[C@@H](O)[C@H](NC(=O)[C@H]1NC(=O)[C@H](CCCCN)NC(=O)C(Cc2c[nH]c3ccccc23)NC(=O)[C@@H](Cc2ccc(O)cc2)NC(=O)[C@@H](NC(=O)[C@H]2Cc3ccccc3CN2)CSSC1(C)C)C(N)=O (stereo in doubt) [listing 1 of 2 here]
IC50 [1]: > 10 µM | IC50 (Mu-type opioid receptor): 9.41 µM

C[C@@H](O)[C@H](NC(=O)[C@H]1NC(=O)[C@H](CCCCN)NC(=O)C(Cc2c[nH]c3ccccc23)NC(=O)[C@@H](Cc2ccc(O)cc2)NC(=O)[C@@H](NC(=O)[C@H]2Cc3ccccc3CN2)CSSC1(C)C)C(N)=O (stereo in doubt) [listing 2 of 2 here]
IC50 (Somatostatin receptor): 13.61 µM

C[C@@H](O)[C@H](NC(=O)[C@H]1NC(=O)[C@H]([C@@H](C)O)NC(=O)[C@H](CCCCN)NC(=O)C(Cc2c[nH]c3ccccc23)NC(=O)[C@@H](Cc2ccc(O)cc2)NC(=O)[C@@H](NC(=O)[C@H]2Cc3ccccc3CN2)CSSC1(C)C)C(N)=O (stereo in doubt)
IC50 (Somatostatin receptor): 0.949 µM

C[C@@H](O)[C@H](NC(=O)[C@H]1NC(=O)[C@H]([C@@H](C)O)NC(=O)[C@H](CCCN)NC(=O)C(Cc2c[nH]c3ccccc23)NC(=O)[C@@H](Cc2ccc(O)cc2)NC(=O)[C@@H](NC(=O)[C@H]2Cc3ccccc3CN2C(=O)CN)CSSC1(C)C)C(N)=O (stereo in doubt)
IC50 (Somatostatin receptor): 19.408 µM

C[C@@H](O)[C@H](NC(=O)[C@H]1NC(=O)[C@H]([C@@H](C)O)NC(=O)[C@H](CCCCN)NC(=O)C(Cc2c[nH]c3ccccc23)NC(=O)[C@H](Cc2ccc(O)cc2)NC(=O)[C@@H](NC(=O)C(N)Cc2c[nH]c3ccccc23)CSSC1(C)C)C(N)=O (stereo in doubt) [listing 1 of 2 here]
IC50 [1]: > 10 µM | IC50 (Mu-type opioid receptor): 0.0063 µM

C[C@@H](O)[C@H](NC(=O)[C@H]1NC(=O)[C@H]([C@@H](C)O)NC(=O)[C@H](CCCCN)NC(=O)C(Cc2c[nH]c3ccccc23)NC(=O)[C@H](Cc2ccc(O)cc2)NC(=O)[C@@H](NC(=O)C(N)Cc2c[nH]c3ccccc23)CSSC1(C)C)C(N)=O (stereo in doubt) [listing 2 of 2 here]
IC50 (Somatostatin receptor): 1.599 µM

C[C@@H](O)[C@H](NC(=O)[C@@H]1NC(=O)[C@H](CCCCN)NC(=O)C(Cc2c[nH]c3ccccc23)NC(=O)[C@H](Cc2ccc(O)cc2)NC(=O)[C@@H](NC(=O)[C@@H](N)Cc2ccccc2)CSSC1(C)C)C(N)=O (stereo in doubt) [listing 1 of 2 here]
IC50 [1]: > 10 µM

C[C@@H](O)[C@H](NC(=O)[C@@H]1NC(=O)[C@H](CCCCN)NC(=O)C(Cc2c[nH]c3ccccc23)NC(=O)[C@H](Cc2ccc(O)cc2)NC(=O)[C@@H](NC(=O)[C@@H](N)Cc2ccccc2)CSSC1(C)C)C(N)=O (stereo in doubt) [listing 2 of 2 here]
IC50 (Somatostatin receptor): 6.103 µM

C[C@@H](O)[C@@H]1NC(=O)[C@H](CCCCN)NC(=O)C(Cc2c[nH]c3ccccc23)NC(=O)[C@H](Cc2ccc(O)cc2)NC(=O)[C@@H](NC(=O)[C@H](N)Cc2ccccc2)CSSC(C)(C)[C@@H](C(N)=O)NC1=O (stereo in doubt) [listing 1 of 2 here]
IC50 [1]: > 10 µM | IC50 (Mu-type opioid receptor): 0.115 µM

C[C@@H](O)[C@@H]1NC(=O)[C@H](CCCCN)NC(=O)C(Cc2c[nH]c3ccccc23)NC(=O)[C@H](Cc2ccc(O)cc2)NC(=O)[C@@H](NC(=O)[C@H](N)Cc2ccccc2)CSSC(C)(C)[C@@H](C(N)=O)NC1=O (stereo in doubt) [listing 2 of 2 here]
IC50 (Somatostatin receptor): 1.942 µM

C[C@@H](O)[C@@H]1NC(=O)[C@H](CCCCN)NC(=O)C(Cc2c[nH]c3ccccc23)NC(=O)[C@H](Cc2ccc(O)cc2)NC(=O)[C@@H](NC(=O)[C@H](N)Cc2ccccc2)CSSC(C)(C)[C@@H](C(=O)N[C@@H](CC(=O)O)C(N)=O)NC1=O (stereo in doubt)
IC50 (Somatostatin receptor): 8.3 µM

C[C@@H](O)[C@@H]1NC(=O)[C@H](CCCCN)NC(=O)C(Cc2c[nH]c3ccccc23)NC(=O)[C@H](Cc2ccc(O)cc2)NC(=O)[C@@H](NC(=O)[C@H](N)Cc2ccccc2)CSSC(C)(C)[C@@H](C(=O)N[C@@H](CO)C(N)=O)NC1=O (stereo in doubt)
IC50 (Somatostatin receptor): 1.888 µM

CN[C@H](Cc1ccccc1)C(=O)N[C@H]1CSSC(C)(C)[C@@H](C(=O)N[C@H](C(N)=O)[C@@H](C)O)NC(=O)[C@H]([C@@H](C)O)NC(=O)[C@H](CCCN)NC(=O)C(Cc2c[nH]c3ccccc23)NC(=O)[C@H](Cc2ccc(O)cc2)NC1=O (stereo in doubt)
IC50 (Somatostatin receptor): 8.054 µM

C[C@@H](O)[C@@H]1NC(=O)[C@H](CCCN)NC(=O)C(Cc2c[nH]c3ccccc23)NC(=O)[C@H](Cc2ccc(O)cc2)NC(=O)[C@@H](NC(=O)[C@H](N)Cc2ccccc2)CSSC(C)(C)[C@@H](C(N)=O)NC1=O (stereo in doubt) [listing 1 of 2 here]
IC50 [1]: > 10 µM | IC50 (Mu-type opioid receptor): 0.187 µM

C[C@@H](O)[C@@H]1NC(=O)[C@H](CCCN)NC(=O)C(Cc2c[nH]c3ccccc23)NC(=O)[C@H](Cc2ccc(O)cc2)NC(=O)[C@@H](NC(=O)[C@H](N)Cc2ccccc2)CSSC(C)(C)[C@@H](C(N)=O)NC1=O (stereo in doubt) [listing 2 of 2 here]
IC50 (Somatostatin receptor): 47.273 µM
